Measurements from PMC8892239 (EFSA Journal, 2022).
In brackets after ≈: the same amount, converted by molar mass. Several values for one entry are separate records, joined by “and”; a condition that tells them apart may be missing. Equal entries are not always repeated. Where two headings read alike, the source gives them in different places.

Key:
Caenorhabditis elegans = assay: Sediment toxicity test, ISO 10872, 96 h; assay type: in vivo
Procedure, shortened: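 GLP sediment test with Caenorhabditis elegans per ISO 10872. Sediment levels were 25.6, 64, 160, 400 and 1,000 mg/kg sediment DW, with four replicates per control and per concentration. Fertility, reproduction and growth were read 96 h after the nematodes were added.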

Lumbriculus variegatus = assay: Water-sediment test, OECD 225, 28 days; assay type: in vivo
Procedure, shortened: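 Lumbriculus variegatus test per OECD 225 in spiked artificial sediment, run for 28 days. Nominal levels were 18.8, 37.5, 75, 150, 300 and 600 mg/kg sediment DW, with four replicates each. An untreated control and a solvent control were run, six replicates each.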

Risk characterisation = assay: Risk characterisation
Procedure, shortened: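 For each compartment, a PNEC was derived by dividing the NOEC (or EC10 where indicated) by an assessment factor. Risk was expressed as the PEC/PNEC ratio.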

[1] = system: Brassica napus (oilseed rape); assay: Seedling emergence and seedling growth test, OECD 208; assay type: in vivo; settings: 21 days
Procedure, shortened: (§1)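 Soil was spiked with the test compound; measured concentrations were checked against nominal. From 50% emergence in controls, emergence, survival and visible phytotoxicity were recorded weekly for 21 days. At the end, emergence, survival, shoot fresh weight and visible damage were recorded. Effect concentrations were derived from dose–response curves.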

Pisum sativum (pea) = assay: as above; assay type: in vivo; settings: 21 days
Procedure, shortened: as §1

[2] = at 22°C; ref EFSA, 2010; cited from earlier work
male BALB/c mice = assay: Subchronic; assay type: in vivo, mouse; settings: EQ 5,000 mg/kg feed, after 10 days, mice refused their feed
Procedure, shortened: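 Groups of 10 BALB/c mice were fed the dimer for 90 days. Nominal levels were 0, 0.1, 1, 100, 1,000, 3,000 and 5,000 mg/kg feed, equal to 0, 0.015, 0.081, 10, 99, 286 and 518 mg/kg bw per day. A parent-compound group started at 5,000 mg/kg feed, was reduced to 1,000 mg/kg feed and was later excluded. BMD modelling used a 10% (or 20%) benchmark response.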

Daphnia magna [3] = assay: 21-day semi-static reproduction test; assay type: in vivo
[4] = at 25°C; ref EFSA, 2010; cited from earlier work
laying hens = assay: Tolerance study in laying hens; assay type: in vivo, HyLine Brown layers; settings: 50 mg ethoxyquin/kg feed
[5] = cited from earlier work; for Water solubility: ref EFSA, 2010
terrestrial plants = assay: Seedling emergence and seedling growth test, OECD 208, three plant species; assay type: in vivo, Avena sativa, Brassica napus, Pisum sativum
Procedure, shortened: as §1

Atlantic salmon = assay: Tolerance study in Atlantic salmon; assay type: in vivo, Salmo salar L.
[6] = Metabolism of 14C-EQ in liver slices; assay type: in vitro ADME, rat, laying hen and goat; settings: 10 and 100 µM, 37°C, 2 h
[7] = Antioxidant efficacy, storage of complete feed for sows; settings: for peroxide value after 3 months of storage: basal feed 47.3 meq O2/kg fat
Chironomus riparius = assay: Water-sediment test with spiked sediment, OECD 218, 28 days; assay type: in vivo; settings: nominal
Procedure, shortened: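 GLP static 28-day Chironomus riparius water–sediment test per OECD 218. The sediment was spiked at 62.5, 125, 250, 500 and 1,000 mg/kg sediment DW (nominal).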

[8] = Metabolism of 14C-EQ in liver microsomes; assay type: in vitro ADME, rat, laying hen and goat; settings: 10 and 100 µM, 37°C, 2 h
Procedure, shortened: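 Liver microsomes were used. Hen (Isa-Warren) and goat (Deutsche Edelziege/Burenziege) microsomes were prepared in-house; rat microsomes were commercial. Incubation was with ring-¹⁴C(U)-labelled test compound at 10 and 100 µM, 37°C, 2 h.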

[9] = Residues of EQ and metabolites/TPs in cattle tissues; assay type: in vivo; settings: for concentration at 42 days: Holstein, bovine, oral, 50 mg EQ/kg complete feed; for residue in muscle, highest value: LOQs as above
[10] = Oxygen bomb method, feed for chickens for fattening; settings: for induction period: basal feed 7 h
Daphnia magna [11] = assay: 48-h semi-static acute toxicity test, OECD 202; assay type: in vivo; settings: read-out: 48h EC50 (immobilization)
[12] = ref EFSA FEEDAP Panel, 2015; cited from earlier work
[13] = Antioxidant efficacy, storage of complete feed for chickens for fattening
[14] = 5,000 mg/kg feed (EQ4), 90 days
[15] = 10,000 mg/kg feed (EQ5), 90 days

CCOc1ccc2c(c1)C(C)=CC(C)(C)N2 [EQ, 6‐ethoxy‐1,2‐dihydro‐2,2,4‐trimethylquinoline]
EC10 for fertility and growth (Caenorhabditis elegans): > 1,000 mg/kg sediment DW
EC10 for reproduction (Caenorhabditis elegans): 727 mg/kg sediment DW
NOEC for fertility, reproduction and growth (Caenorhabditis elegans): 400 mg/kg sediment DW
EC10 for total number of worms/reproduction and total biomass per replicate (Lumbriculus variegatus): 148 mg test item/kg sediment DW and 148 ^* mg test item/kg sediment DW
NOEC for total number of worms and reproduction (Lumbriculus variegatus): 150 mg test item/kg sediment DW
mortality (Lumbriculus variegatus; 300 mg/kg sediment DW): 50%
mortality (Lumbriculus variegatus; 600 mg/kg sediment DW): 100%
PEC/PNEC, fish farmed in land-based systems (Risk characterisation): 0.10
PEC/PNEC, freshwater sediment (Risk characterisation): 0.02
PEC/PNEC, marine sediment (Risk characterisation): 1,550
PEC/PNEC, terrestrial compartment (earthworm) (Risk characterisation): 0.03
PNEC, freshwater sediment (Risk characterisation; AF 10): 12,500 μg/kg
PNEC, terrestrial compartment (earthworm) (Risk characterisation; AF 10): 17,100 μg/kg
PNEC, freshwater compartment (Risk characterisation; AF 50): 1.2 µg/L
PEC/PNEC, freshwater compartment (Risk characterisation; EQ used in terrestrial animals): 5
PNECsed, marine sediment (Risk characterisation; equilibrium partitioning approach, AF 1,000): 70.8 µg/kg
EC50, shoot fresh weight [1]: 155.6 mg/kg
EC50, shoot fresh weight (Pisum sativum (pea)): 181.3 mg/kg
Dissociation constant [2]: 4.56 at 22 °C
loss of initial body weight (male BALB/c mice): 11%
EC10 (Daphnia magna [3]; as used in risk characterisation): 0.06 µg/mL (≈ 0.276 µM)
21-day EC10 (number of offspring per introduced and survived parent) (Daphnia magna [3]; nominal concentrations, 95% confidence interval 46.9–76.0): 0.0597 µg/mL
Vapour pressure [4]: 3.46 × 10^–2 at 25 °C Pa
margin of safety (laying hens): 10 ×
Water solubility ([5]; pH 5, 20°C): 101 µg/mL
Water solubility ([5]; pH 7, 20°C): 60 µg/mL
Solubility at pH 7 (input for PEC) ([5]; pH 7): 60 mg/L
Water solubility ([5]; pH 9, 20°C): 70 µg/mL
concentration with statistically significant effects on shoot fresh weight (terrestrial plants; all species tested): 111 mg test item/kg soil DW
EC10 (terrestrial plants; lowest calculated, 21 days): 55.8 mg test item/kg soil DW
lowest calculated EC50 (terrestrial plants; shoot fresh weight, 21 days): 155 mg test item/kg soil DW
condition factor (Atlantic salmon; 5,000 mg/kg feed (EQ4)): 1.3 g/mL
daily feed intake (Atlantic salmon; 5,000 mg/kg feed (EQ4)): 2.9 g/fish per day
specific growth rate (Atlantic salmon; 5,000 mg/kg feed (EQ4)): 0.8 % bw per day
total feed intake (Atlantic salmon; 5,000 mg/kg feed (EQ4)): 255 g/fish
bw gain (Atlantic salmon; [14]): 276 g
final bw (Atlantic salmon; [14]): 537 g
condition factor (Atlantic salmon; 10,000 mg/kg feed (EQ5)): 1.1 g/mL
daily feed intake (Atlantic salmon; 10,000 mg/kg feed (EQ5)): 1.1 g/fish per day
final salmon length (Atlantic salmon; 10,000 mg/kg feed (EQ5)): 29 cm
specific growth rate (Atlantic salmon; 10,000 mg/kg feed (EQ5)): 0.1 % bw per day
total feed intake (Atlantic salmon; 10,000 mg/kg feed (EQ5)): 100 g/fish
bw gain (Atlantic salmon; [15]): 38 g
final bw (Atlantic salmon; [15]): 301 g
mortality (Atlantic salmon; up to 10,000 mg/kg feed, 90 days): No fish died
extent of metabolism [6]: metabolised extensively
number of metabolites identified ([6]; irrespective of origin): 17
EQ content after 3 months of storage ([7]; 25 mg EQ/kg feed (EQ25)): completely disappeared
peroxide value after manufacturing ([7]; 25 mg EQ/kg feed (EQ25)): 0.89 meq O2/kg fat
peroxide value after 3 months of storage ([7]; 25 mg EQ/kg feed (EQ25)): approx. 23.8
peroxide value after manufacturing ([7]; 50 mg EQ/kg feed (EQ50)): 1.36 meq O2/kg fat
reduction of EQ after 3 months of storage ([7]; 50 mg EQ/kg feed (EQ50)): approx. 80%
peroxide value after 3 months of storage ([7]; 50 mg EQ/kg feed (EQ50)): ~13.6
EC10 development rate (Chironomus riparius): > 250 mg/kg sediment DW
NOEC development rate (Chironomus riparius): 125 mg/kg sediment DW
NOEC emergence rate (Chironomus riparius): 250 mg/kg sediment DW
extent of metabolism [8]: metabolised extensively
number of metabolites identified ([8]; irrespective of origin): 18
concentration at 42 days ([9]; kidney, residue in kidney, highest value, cattle, 50 mg EQ/kg complete feed for 42 days, LOQs 1.5–2 µg EQ, EQDM, metabolite A/kg, 0.5–1 µg EQI, DHEQ/kg): 19.9 ng/g
concentration at 42 days ([9]; liver): 34 ng/g
residue in muscle, highest value ([9]; cattle, 50 mg EQ/kg complete feed for 42 days): ˂ LOQ
residue in muscle, highest value ([9]; cattle, control (0 mg EQ/kg feed), 42 days): ˂ LOQ
induction period ([10]; 25 mg ethoxyquin/kg feed): 7.6 h
protection factor ([10]; 50 mg ethoxyquin/kg feed): 1.46
induction period ([10]; 50 mg ethoxyquin/kg feed): 9.9 h
EC50 (Daphnia magna [11]): 2.48 µg/mL (≈ 11.4 µM)
conclusion on toxicological profile [12]: not genotoxic, carcinogenic, and does not cause developmental toxicity in the offspring
loss of EQ content in feed after 3 months ([13]; 25–30°C, 55–65% RH, EQ = 50 mg EQ/kg feed (EQ50)): approximately 40%
range in which considered an efficacious antioxidant in feed ([13]; Panel's overall conclusion): 25–50 mg/kg complete feed
